Data set [1] can be described thus: Cytotoxicity against human HL60 cells after 72 hrs by CCK-8 assay. The data set is classed as functional, cell-based. The note with it: HL-60, 72 h. The essentials: (§1)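 Cells kept in RPMI 1640 with 10% heat-inactivated fetal calf serum and 1% streptomycin/penicillin at 37 °C, 5% CO2. After compound exposure, CCK-8 was added and cells were incubated 4 h at 37 °C, then absorbance was read at 450 nm. Viability is relative to untreated cells (100%). IC50 comes from nonlinear regression, mean of three separate determinations. Single-concentration screen at 20 µM.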

The nature of data set [2]: Cytotoxicity against human SK-BR-3 cells assessed as growth inhibition at 20 uM after 72 hrs by CCK-8 assay. The data set is classed as functional. The note with it: SK-BR-3, 72 h, read-out: GI. In a few lines:
as §1

Data set [3] in a line: Cytotoxicity against human MDA-MB-231 cells assessed as growth inhibition at 20 uM after 72 hrs by CCK-8 assay. The data set is classed as functional. The note with it: MDA-MB-231, 72 h, read-out: GI. In a few lines:
as §1

A short description of data set [4]: Cytotoxicity against human HCT116 cells assessed as growth inhibition at 20 uM after 72 hrs by CCK-8 assay. The data set is classed as functional. The note with it: HCT-116, 72 h, read-out: GI. The essentials: as §1
Data set [5] in a line: Cytotoxicity against human SW480 cells assessed as growth inhibition at 20 uM after 72 hrs by CCK-8 assay. The data set is classed as functional. The note with it: SW480, 72 h, read-out: GI. In a few lines: as §1
The nature of data set [6]: Cytotoxicity against human OVCAR3 cells assessed as growth inhibition at 20 uM after 72 hrs by CCK-8 assay. The data set is classed as functional. The note with it: OVCAR-3, 72 h, read-out: GI. In a few lines:
as §1

Data set [7] in a line: Cytotoxicity against human HL60 cells assessed as growth inhibition at 20 uM after 72 hrs by CCK-8 assay. The data set is classed as functional. The note with it: HL-60, 72 h, read-out: GI. In a few lines:
as §1

Data set [8] can be described thus: Cytotoxicity against human Saos2 cells assessed as growth inhibition at 20 uM after 72 hrs by CCK-8 assay. The data set is classed as functional. The note with it: SAOS-2, 72 h, read-out: GI. In a few lines: as §1
Data set [9] can be described thus: Antitumor activity against human HepG2 cells assessed as growth inhibition at 20 uM after 72 hrs by CCK-8 assay. The data set is classed as functional. The note with it: HepG2, 72 h, read-out: GI. In a few lines: as §1
The nature of data set [10]: Cytotoxicity against human L02 cells assessed as growth inhibition at 20 uM after 72 hrs by CCK-8 assay. The data set is classed as toxicity, cell-based. The note with it: read-out: GI. In a few lines: as §1
Data set [11] is described as follows: Cytotoxicity against human L02 cells after 72 hrs by CCK-8 assay. The data set is classed as toxicity, cell-based. The essentials: as §1

The structures appear in SMILES notation.

In data set [1], `CC(C)(C)OC(=O)CC1C(=O)Nc2ccc(Cl)cc21` (stereo not given) displayed an IC50 of 81.1 µM.

As to `CCCCc1ccc2c(c1)/C(=C\C(=O)OC(C)(C)C)C(=O)N2`, the inhibition of growth at 20 µM was found to be 87.8% in data set [2]; 87.7% in data set [3]; 89% in data set [4]; 78.3% in data set [5]; 60.2% in [6]; 94.7% in data set [7]. Besides, the inhibition of growth at 20 µM was 84.2% in [8] and 90.3% in data set [9]. Moreover, the inhibition at 72 h, 20 µM in data set [10] came to 63.7%. Moreover, in [1], half-maximal inhibition (IC50) was put at 6.19 µM. For the same molecule, the IC50 at 72 h in [11] came to 4.4 µM.

In turn, `CN1C(=O)/C(=C/C(=O)Oc2ccc(Cl)cc2)c2ccccc21` yielded an IC50 in data set [1] of 12.2 µM.

For the molecule `O=C(O)/C=C1/C(=O)Nc2ccccc21`, the inhibition of growth at 20 µM in data set [2] was 17.9%; in [3], 1%; in data set [4] it was -0.7%; in [5], 6.4%; in data set [6], 13.4%; in [7], 0.9%. The results for the inhibition of growth at 20 µM in [8] and in data set [9] were 8.9% and 3%, respectively. Moreover, the inhibition at 72 h, 20 µM in data set [10] worked out at 3.3%. Moreover, in [1], the concentration for half-maximal inhibition (IC50) was more than 100 µM. This molecule showed an IC50 at 72 h in data set [11] of more than 100 µM.

For `COc1ccc(OC(=O)/C=C2/C(=O)N(C)c3ccccc32)cc1`, in data set [1], 10.6 µM corresponded to half-maximal inhibition (IC50). The IC50 at 72 h in [11] was 23.5 µM.

With `CCOC(=O)/C=C1\C(=O)Nc2ccccc21`, the IC50 in data set [1] is more than 100 µM.

With `COC(=O)CC1C(=O)Nc2ccccc21` (stereo not given), in [1], it took 114 µM to reach half-maximal inhibition (IC50). The molecule further had an IC50 at 72 h in data set [11] of more than 100 µM.

Consider `CCOC(=O)/C=C1/C(=O)Nc2ccccc21`, for which the inhibition of growth at 20 µM in [2] is 85.5%; in data set [3] it was 86.9%; in data set [4], 89.3%; in data set [5] it was 78.3%; in [6], 57.3%; in data set [7] it was 77.7%. Moreover, the inhibition of growth at 20 µM in [8] is 81.4%; in data set [9], 90.2%. Besides, the inhibition at 72 h, 20 µM in data set [10] came out at 63.9%. It took 4.83 µM to reach half-maximal inhibition in data set [1] (IC50). The same molecule displayed an IC50 at 72 h in [11] of 4.23 µM.

`COc1ccc2c(c1)NC(=O)/C2=C/C(=O)OC(C)(C)C`: the inhibition of growth at 20 µM in data set [2] came out at 87%; in data set [3], 87.1%; in [4], 89.5%; in data set [5], 78.8%; in data set [6], 57.9%; in data set [7], 91.6%. The inhibition of growth at 20 µM in [8] is 83.2%; in [9], 88.3%. Further, in [10], the inhibition at 72 h, 20 µM was determined as 63.6%. In [1], this molecule yielded an IC50 of 9.15 µM. This molecule also had an IC50 at 72 h in [11] of 4.34 µM.

Turning to `Cc1ccc2c(c1)/C(=C\C(=O)OC(C)(C)C)C(=O)N2`, the inhibition of growth at 20 µM in data set [2] came to 88%; in data set [3] it was 87.8%; in [4] it was 89.4%; in data set [5], 79%; in [6], 59.5%; in data set [7], 94.6%. Besides, the inhibition of growth at 20 µM worked out at 83.7% in [8] and 90.3% in data set [9]. For the same molecule, the inhibition at 72 h, 20 µM in [10] was determined as 63.9%. In data set [1], the IC50 was found to be 5 µM. This molecule showed an IC50 at 72 h in [11] of 2.68 µM.

With `COC(=O)/C=C1/C(=O)Nc2ccccc21`, the inhibition of growth at 20 µM in data set [2] came out at 86.7%; in data set [3] it was 86.8%; in data set [4] it was 87%; in [5] it was 78.1%; in [6] it was 54.4%; in data set [7] it was 81.5%. The inhibition of growth at 20 µM in data set [8] amounted to 78.6%; in [9] it was 88%. Also, the inhibition at 72 h, 20 µM in data set [10] worked out at 61.5%. Moreover, in [1], the IC50 came to 4.18 µM. This molecule also displayed an IC50 at 72 h in data set [11] of 7.05 µM.

Take `CC(C)(C)OC(=O)/C=C1/C(=O)Nc2ccc(OC(F)(F)F)cc21`: the inhibition of growth at 20 µM in [2] stood at 88.1%; in data set [3], 86.9%; in [4], 87.7%; in data set [5], 77.8%; in data set [6], 59%; in data set [7], 95.9%. The inhibition of growth at 20 µM in [8] came out at 80.1%; in [9] it was 88.4%. In addition, in data set [10], the inhibition at 72 h, 20 µM is 61.3%. In addition, the IC50 in data set [1] amounted to 4.48 µM. The molecule further registered an IC50 at 72 h in [11] of 4.04 µM.

With `COc1cccc2c1NC(=O)/C2=C/C(=O)OC(C)(C)C`, the inhibition of growth at 20 µM in data set [2] turned out to be 87.7%; in data set [3], 86.7%; in data set [4], 87.6%; in data set [5], 77.8%; in data set [6] it was 57.1%; in data set [7], 84.2%. Further, the inhibition of growth at 20 µM turned out to be 81.1% in data set [8] and 87.3% in data set [9]. In addition, in data set [10], the inhibition at 72 h, 20 µM is 61.6%. Besides, in data set [1], the IC50 came out at 9.68 µM.

Consider `Cc1c(Cl)ccc2c1NC(=O)/C2=C/C(=O)OC(C)(C)C`, for which the inhibition of growth at 20 µM turned out to be 87.9% in data set [2]; 87.3% in data set [3]; 89.9% in [4]; 77.2% in data set [5]; 57.4% in data set [6]; 82.9% in data set [7]. For the same molecule, the figures for the inhibition of growth at 20 µM in data set [8] and in data set [9] were 82.6% and 69.7%, respectively. Further, the inhibition at 72 h, 20 µM in data set [10] worked out at 64.3%. The molecule also displayed an IC50 in [1] of 3.64 µM. In [11], this molecule showed an IC50 at 72 h of 6.26 µM.

As for `CCN(CC)CCNC(=O)c1c(C)[nH]c(/C=C2\C(=O)Nc3ccc(F)cc32)c1C` [SUNITINIB], the midpoint of inhibition in data set [1], the IC50, lay at 4.95 µM. In [11], this molecule had an IC50 at 72 h of 4.62 µM.

Turning to `CNC(=O)/C=C1/C(=O)N(C)c2ccccc21`, it took 10.7 µM to reach half-maximal inhibition in [1] (IC50). Moreover, in data set [11], the IC50 at 72 h turned out to be 19.1 µM.

The molecule `CN1C(=O)C(CC(=O)OC(C)(C)C)c2ccccc21` (stereo not given) came in with an IC50 in data set [1] of 93.1 µM. The molecule also yielded an IC50 at 72 h in data set [11] of more than 100 µM.

Consider `CC(=O)O[C@H]1C(=O)[C@@]2(C)[C@H]([C@H](OC(=O)c3ccccc3)[C@]3(O)C[C@H](OC(=O)[C@H](O)[C@@H](NC(=O)c4ccccc4)c4ccccc4)C(C)=C1C3(C)C)[C@]1(OC(C)=O)CO[C@@H]1C[C@@H]2O` [PACLITAXEL], for which the inhibition of growth at 20 µM in data set [2] came to 72.1%; in [3], 85.1%; in data set [4], 88.9%; in data set [5], 76.4%; in data set [6], 58.5%; in data set [7], 71%. Also, the inhibition of growth at 20 µM in data set [8] stood at 77.4%; in [9] it was 89.4%. Besides, in data set [10], the inhibition at 72 h, 20 µM is 61.5%.

`CN1C(=O)/C(=C/C(=O)Oc2ccc3ccccc3c2)c2ccccc21`: the IC50 in data set [1] turned out to be 23.8 µM. In [11], this molecule yielded an IC50 at 72 h of 46.6 µM.

In data set [1], `CN1C(=O)/C(=C/C(=O)Oc2ccccc2)c2ccccc21` had an IC50 of 10.2 µM. The molecule further displayed an IC50 at 72 h in [11] of 22.7 µM.

As for `CN1C(=O)/C(=C/C(=O)O)c2ccccc21`, in [1], the IC50 was found to be 83.7 µM.

The record behind these values is ChEMBL document CHEMBL3877250, “Design, synthesis, and biological evaluation of (2E)-(2-oxo-1, 2-dihydro-3H-indol-3-ylidene)acetate derivatives as anti-proliferative agents through ROS-induced cell apoptosis” (Eur J Med Chem, 2016).
